ChEMBL document CHEMBL1124180, “Asymmetric synthesis and properties of the enantiomers of the antibacterial agent 7-(3-aminopyrrolidin-1-yl)-1-(2,4-difluorophenyl)-1,4-dihydro-6- fluoro-4-oxo-1,8-naphthyridine-3-carboxylic acid hydrochloride” (J Med Chem, 1988)
≈ marks a conversion by molar mass, not a printed value.

Key:
Assay type in all cases: functional
[1] = test system: Bacteroides thetaiotaomicron; assay: In vitro activity against Bacteroides thetaiotaomicron (SFM2975-2)
How it was run: (§1)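 MIC determined under anaerobic conditions on Wilkins-Chalgren agar.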

Prevotella bivia = assay: In vitro activity against Bacteroides bivius(B 6140); how it was run: as §1
Clostridium perfringens [2] = assay: In vitro activity against Clostridium perfringens (104AT13124)
Bacteroides fragilis [3] = assay: In vitro activity against Bacteroides fragilis (SFM2975-7); how it was run: as §1
Peptostreptococcus = assay: In vitro activity against Peptostreptococcus sp.(TB-11)
How it was run: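 MIC for anaerobic bacteria, measured on Wilkins-Chalgren agar.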

[4] = test system: Bacteroides thetaiotaomicron; assay: In vitro activity against thetaiotaomicron (ATCC 29741)
How it was run: (§2)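 Anaerobic MICs measured by agar dilution on Wilkins-Chalgren agar.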

Phocaeicola vulgatus [5] = assay: In vitro activity against Bacteroides vulgatus(SFBC 2375); how it was run: as §1
Hoylesella loescheii = assay: In vitro activity against Bacteroides loescheii (ATCC 15930).; how it was run: as §1
Clostridioides difficile [6] = assay: In vitro activity against Clostridium difficile (ATCC 17857)
Thomasclavelia ramosa = assay: In vitro activity against Clostridium ramosum (7); how it was run: as §1
[7] = test system: Bacteroides thetaiotaomicron; assay: In vitro activity against Bacteroides thetaiotaomicron (ATCC 29742); how it was run: as §1
[8] = test system: Prevotella melaninogenica; assay: In vitro activity against Bacteroides melaninogenicus (ATCC 25845).; how it was run: as §1
Phocaeicola vulgatus [9] = assay: In vitro activity against Bacteroides vulgatus(792); how it was run: as §1
Bacteroides fragilis [10] = assay: In vitro activity against Bacteroides fragilis (784); how it was run: as §1
Bacteroides fragilis [11] = assay: In vitro activity against Bacteroides fragilis (SFM2906A); how it was run: as §1
Bacteroides fragilis [12] = assay: In vitro activity against Bacteroides fragilis (UC-2); how it was run: as §1
Veillonella parvula = assay: In vitro activity against Veillonella parvula (ATCC 10790); how it was run: as §2
Finegoldia magna = assay: In vitro activity against Peptococcus magnus (ATCC 29328); how it was run: as §1
Fusobacterium nucleatum = assay: In vitro activity against Fusobacterium nucleatum (ATCC 25586); how it was run: as §1
[13] = test system: Bacteroides thetaiotaomicron; assay: In vitro activity against Bacteroides thetaiotaomicron (106); how it was run: as §1
Clostridium perfringens [14] = assay: In vitro activity against Clostridium perfringens (SFBC 2026)
Parvimonas micra = assay: In vitro activity against Peptostreptococcus micros (ATCC 33270).; how it was run: as §1
Prevotella disiens = assay: In vitro activity against Bacteroides disiens (ATCC 29426); how it was run: as §1
Bacteroides fragilis [15] = assay: In vitro activity against Bacteroides fragilis (105AT25285); how it was run: as §1
[16] = test system: Peptoniphilus asaccharolyticus; assay: In vitro activity against Peptococcus asaccharolyticus (ATCC 14963).; how it was run: as §1
Clostridioides difficile [17] = assay: In vitro activity against Clostridium difficile (ATCC 9689)

Which MIC [1] does the source give for `CCC[C@@H]1C[C@@H](C(=O)N[C@@H]([C@H]2O[C@H](SC)[C@H](O)[C@@H](O)[C@H]2O)[C@H](C)Cl)N(C)C1` [CLINDAMYCIN] here?
Its MIC is 0.5 µg/mL (≈ 1.18 µM).

What about the MIC (Prevotella bivia) of the same compound?
The MIC was under 0.015 µg/mL.

And the MIC (Clostridium perfringens [2])?
Its MIC is 0.03 µg/mL (≈ 0.0706 µM).

What about the MIC (Bacteroides fragilis [3]) of the same compound?
The MIC was 2 µg/mL (≈ 4.71 µM).

What about the MIC (Peptostreptococcus) of the same compound?
The MIC was 0.06 µg/mL (≈ 0.141 µM).

What about the MIC [4] of the same compound?
The MIC was 8 µg/mL (≈ 18.8 µM).

And the MIC (Phocaeicola vulgatus [5])?
Its MIC is under 0.015 µg/mL.

And the MIC (Hoylesella loescheii)?
Its MIC is 0.5 µg/mL (≈ 1.18 µM).

And the MIC (Clostridioides difficile [6])?
The MIC was 8 µg/mL (≈ 18.8 µM).

And the MIC (Thomasclavelia ramosa)?
The MIC was 1 µg/mL (≈ 2.35 µM).

What about the MIC [7] of the same compound?
The MIC was 4 µg/mL (≈ 9.41 µM).

What about the MIC [8] of the same compound?
Its MIC is 0.03 µg/mL (≈ 0.0706 µM).

What about the MIC (Phocaeicola vulgatus [9]) of the same compound?
The MIC was under 0.015 µg/mL.

What about the MIC (Bacteroides fragilis [10]) of the same compound?
The MIC was 1 µg/mL (≈ 2.35 µM).

And the MIC (Bacteroides fragilis [11])?
The MIC was 0.5 µg/mL (≈ 1.18 µM).

And the MIC (Bacteroides fragilis [12])?
Its MIC is 0.5 µg/mL (≈ 1.18 µM).

And the MIC (Veillonella parvula)?
Its MIC is 0.06 µg/mL (≈ 0.141 µM).

What about the MIC (Finegoldia magna) of the same compound?
The MIC was 1 µg/mL (≈ 2.35 µM).

And the MIC (Fusobacterium nucleatum)?
Its MIC is 0.25 µg/mL (≈ 0.588 µM).

What about the MIC [13] of the same compound?
Its MIC is 4 µg/mL (≈ 9.41 µM).

And the MIC (Clostridium perfringens [14])?
Its MIC is 0.25 µg/mL (≈ 0.588 µM).

And the MIC (Parvimonas micra)?
Its MIC is 0.06 µg/mL (≈ 0.141 µM).

What about the MIC (Prevotella disiens) of the same compound?
The MIC was under 0.015 µg/mL.

And the MIC (Bacteroides fragilis [15])?
Its MIC is 2 µg/mL (≈ 4.71 µM).

And the MIC [16]?
Its MIC is 0.06 µg/mL (≈ 0.141 µM).

What about the MIC (Clostridioides difficile [17]) of the same compound?
Its MIC is 4 µg/mL (≈ 9.41 µM).
